Laboratory results from ChEMBL document CHEMBL5724801, “EUbOPEN Chemogenomics Library - Multiplex” (2024).
“And” between values parts separate entries of the source, which are not always exact repeats. Identical values can stand only once.

Test system: U2OS
Assay: Multiplex assay against U2OS
Format: toxicity, cell-based
Conditions: human
Procedure, shortened: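 With compound added, live cells were imaged on a CQ1 microscope at 37°C and 5% CO2; staining with Hoechst33342, BioTracker Green Microtubule Cytoskeleton Dye, MitoTracker Red and Annexin V Alexa Fluor 680 had been done at seeding. The CellPathfinder machine-learning gating scheme split cells into Hoechst high-intensity objects or normal cells, normal cells into healthy, pyknosed or fragmented nuclei, and pyknosed cells into mitotic or apoptotic. The tubulin, mitochondrial-mass and membrane-permeability phenotypes are per cents of healthy-nucleus cells.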

[1] = 12 h, 1 µM, compound concentration 1 uM
[2] = 12 h, 10 µM, compound concentration 10 uM
[3] = 24 h, 1 µM, compound concentration 1 uM
[4] = 24 h, 10 µM, compound concentration 10 uM
[5] = 48 h, 1 µM, compound concentration 1 uM
[6] = 48 h, 10 µM, compound concentration 10 uM

CCOc1ccccc1C(=O)NCC1(N2CCN(CC)CC2)CCCCC1
Population Apoptotic (%) [1]: 45.83% and 31.82%
Population Fragmented Nuclei (%) [1]: 1.72% and 5.19%
Population Healthy Nuclei (%) [1]: 91.38% and 78.52%
Population Hoechst High Intensity Objects (%) [1]: 0%
Population Membrane Permeable-Phenotype (%) [1]: 1.26% and 8.49%
Population Mitotic Cells (%) [1]: 54.17% and 68.18%
Population Normal (%) [1]: 100%
Population Pyknosed Nuclei (%) [1]: 6.9% and 16.3%
Population Tubulin-Different-Phenotype (%) [1]: 0.63% and 0.94%
Total Cell Count [1]: 348 and 135
Population Apoptotic (%) [2]: 35% and 23.68%
Population Fragmented Nuclei (%) [2]: 1.81% and 4.03%
Population Healthy Nuclei (%) [2]: 80.05% and 70.47%
Population Hoechst High Intensity Objects (%) [2]: 0.23% and 0%
Population Membrane Permeable-Phenotype (%) [2]: 16.15% and 31.43%
Population Mitotic Cells (%) [2]: 65% and 76.32%
Population Normal (%) [2]: 99.77% and 100%
Population Pyknosed Nuclei (%) [2]: 18.14% and 25.5%
Population Tubulin-Different-Phenotype (%) [2]: 49.86% and 44.76%
Total Cell Count [2]: 442 and 149
Population Apoptotic (%) [3]: 46.15% and 50%
Population Fragmented Nuclei (%) [3]: 1.89% and 5.62%
Population Healthy Nuclei (%) [3]: 87.16% and 80.62%
Population Hoechst High Intensity Objects (%) [3]: 0%
Population Membrane Permeable-Phenotype (%) [3]: 1.21% and 8.53%
Population Mitochondria Different-Phenotype (%) [3]: 0% and 12.4%
Population Mitotic Cells (%) [3]: 53.85% and 50%
Population Normal (%) [3]: 100%
Population Pyknosed Nuclei (%) [3]: 10.95% and 13.75%
Population Tubulin-Different-Phenotype (%) [3]: 0.48% and 1.55%
Total Cell Count [3]: 475 and 160
Population Apoptotic (%) [4]: 52.04% and 44.44%
Population Fragmented Nuclei (%) [4]: 2.49% and 6.29%
Population Healthy Nuclei (%) [4]: 80.07% and 65.41%
Population Hoechst High Intensity Objects (%) [4]: 0%
Population Membrane Permeable-Phenotype (%) [4]: 8% and 10.58%
Population Mitotic Cells (%) [4]: 47.96% and 55.56%
Population Normal (%) [4]: 100%
Population Pyknosed Nuclei (%) [4]: 17.44% and 28.3%
Population Tubulin-Different-Phenotype (%) [4]: 29.33% and 41.35%
Population Apoptotic (%) [5]: 37.84% and 48.15%
Population Fragmented Nuclei (%) [5]: 2.6% and 4.8%
Population Healthy Nuclei (%) [5]: 88.67% and 71.62%
Population Hoechst High Intensity Objects (%) [5]: 0%
Population Membrane Permeable-Phenotype (%) [5]: 1.33% and 6.1%
Population Mitotic Cells (%) [5]: 62.16% and 51.85%
Population Normal (%) [5]: 100%
Population Pyknosed Nuclei (%) [5]: 8.74% and 23.58%
Population Tubulin-Different-Phenotype (%) [5]: 0.93% and 3.05%
Population Apoptotic (%) [6]: 58.2% and 70.77%
Population Fragmented Nuclei (%) [6]: 2.88% and 5.66%
Population Healthy Nuclei (%) [6]: 83.08% and 63.68%
Population Hoechst High Intensity Objects (%) [6]: 0.11% and 0%
Population Mitotic Cells (%) [6]: 41.8% and 29.23%
Population Normal (%) [6]: 99.89% and 100%
Population Pyknosed Nuclei (%) [6]: 14.04% and 30.66%
Population Tubulin-Different-Phenotype (%) [6]: 15.24% and 28.89%

Clc1ccccc1C(c1ccccc1)(c1ccccc1)n1cccn1
Population Apoptotic (%) [1]: 52.94% and 50%
Population Fragmented Nuclei (%) [1]: 0.85% and 6.19%
Population Healthy Nuclei (%) [1]: 94.3% and 76.11%
Population Hoechst High Intensity Objects (%) [1]: 0%
Population Membrane Permeable-Phenotype (%) [1]: 0.91% and 5.81%
Population Mitochondria Different-Phenotype (%) [1]: 0.6% and 8.14%
Population Mitotic Cells (%) [1]: 47.06% and 50%
Population Normal (%) [1]: 100%
Population Tubulin-Different-Phenotype (%) [1]: 1.51% and 2.33%
Population Apoptotic (%) [2]: 36% and 44%
Population Fragmented Nuclei (%) [2]: 1.64% and 4.81%
Population Healthy Nuclei (%) [2]: 84.7% and 71.15%
Population Hoechst High Intensity Objects (%) [2]: 0%
Population Membrane Permeable-Phenotype (%) [2]: 2.58% and 8.11%
Population Mitotic Cells (%) [2]: 64% and 56%
Population Normal (%) [2]: 100%
Population Pyknosed Nuclei (%) [2]: 13.66% and 24.04%
Population Tubulin-Different-Phenotype (%) [2]: 4.19% and 5.41%
Population Apoptotic (%) [3]: 37.5% and 52.38%
Population Fragmented Nuclei (%) [3]: 0.42% and 4.86%
Population Healthy Nuclei (%) [3]: 89.47% and 80.56%
Population Hoechst High Intensity Objects (%) [3]: 0%
Population Membrane Permeable-Phenotype (%) [3]: 0.71% and 2.59%
Population Mitochondria Different-Phenotype (%) [3]: 0% and 6.9%
Population Mitotic Cells (%) [3]: 62.5% and 47.62%
Population Normal (%) [3]: 100%
Population Pyknosed Nuclei (%) [3]: 10.11% and 14.58%
Population Tubulin-Different-Phenotype (%) [3]: 0.71% and 0%
Population Apoptotic (%) [4]: 45.33% and 34.38%
Population Fragmented Nuclei (%) [4]: 1.25% and 0.79%
Population Healthy Nuclei (%) [4]: 83.12% and 73.81%
Population Hoechst High Intensity Objects (%) [4]: 0%
Population Membrane Permeable-Phenotype (%) [4]: 0.75% and 4.3%
Population Mitotic Cells (%) [4]: 54.67% and 65.62%
Population Normal (%) [4]: 100%
Population Pyknosed Nuclei (%) [4]: 15.62% and 25.4%
Population Tubulin-Different-Phenotype (%) [4]: 2.51% and 2.15%
Population Apoptotic (%) [5]: 43.33% and 70%
Population Fragmented Nuclei (%) [5]: 3.58% and 1.82%
Population Healthy Nuclei (%) [5]: 89.7% and 89.09%
Population Hoechst High Intensity Objects (%) [5]: 0%
Population Membrane Permeable-Phenotype (%) [5]: 0.75% and 3.57%
Population Mitochondria Different-Phenotype (%) [5]: 0.12% and 4.08%
Population Mitotic Cells (%) [5]: 56.67% and 30%
Population Normal (%) [5]: 100%
Population Pyknosed Nuclei (%) [5]: 6.72% and 9.09%
Population Tubulin-Different-Phenotype (%) [5]: 1.25% and 2.04%
Population Apoptotic (%) [6]: 51.65% and 41.67%
Population Fragmented Nuclei (%) [6]: 2.12% and 0.6%
Population Healthy Nuclei (%) [6]: 85.85% and 77.71%
Population Hoechst High Intensity Objects (%) [6]: 0%
Population Membrane Permeable-Phenotype (%) [6]: 1.54% and 5.43%
Population Mitochondria Different-Phenotype (%) [6]: 1.08% and 10.08%
Population Mitotic Cells (%) [6]: 48.35% and 58.33%
Population Normal (%) [6]: 100%
Population Pyknosed Nuclei (%) [6]: 12.04% and 21.69%
Population Tubulin-Different-Phenotype (%) [6]: 3.08% and 5.43%

Cl.c1ccc2c(c1)CCC[C@H]2Nc1nc2ccccc2[nH]1
Population Apoptotic (%) [1]: 51.52% and 50%
Population Fragmented Nuclei (%) [1]: 1.35% and 1.11%
Population Healthy Nuclei (%) [1]: 89.73% and 86.67%
Population Hoechst High Intensity Objects (%) [1]: 0%
Population Membrane Permeable-Phenotype (%) [1]: 0.9% and 4.49%
Population Mitochondria Different-Phenotype (%) [1]: 0% and 8.33%
Population Mitotic Cells (%) [1]: 48.48% and 50%
Population Normal (%) [1]: 100%
Population Pyknosed Nuclei (%) [1]: 8.92% and 12.22%
Population Tubulin-Different-Phenotype (%) [1]: 0.9% and 0.64%
Total Cell Count [1]: 370 and 180
Population Apoptotic (%) [2]: 34.15% and 18.18%
Population Fragmented Nuclei (%) [2]: 1.73% and 1.16%
Population Healthy Nuclei (%) [2]: 88.15% and 86.13%
Population Hoechst High Intensity Objects (%) [2]: 0%
Population Membrane Permeable-Phenotype (%) [2]: 1.96% and 2.01%
Population Mitotic Cells (%) [2]: 65.85% and 81.82%
Population Normal (%) [2]: 100%
Population Pyknosed Nuclei (%) [2]: 10.12% and 12.72%
Population Tubulin-Different-Phenotype (%) [2]: 1.96% and 2.01%
Total Cell Count [2]: 405 and 173
Population Apoptotic (%) [3]: 36.36% and 51.52%
Population Fragmented Nuclei (%) [3]: 1.17% and 2.47%
Population Healthy Nuclei (%) [3]: 92.41% and 83.95%
Population Hoechst High Intensity Objects (%) [3]: 0.19% and 0%
Population Membrane Permeable-Phenotype (%) [3]: 0.42% and 2.94%
Population Mitochondria Different-Phenotype (%) [3]: 0.21% and 7.35%
Population Mitotic Cells (%) [3]: 63.64% and 48.48%
Population Normal (%) [3]: 99.81% and 100%
Population Pyknosed Nuclei (%) [3]: 6.42% and 13.58%
Population Tubulin-Different-Phenotype (%) [3]: 0.21% and 1.47%
Total Cell Count [3]: 515 and 243
Population Apoptotic (%) [4]: 40% and 51.85%
Population Fragmented Nuclei (%) [4]: 2.23% and 2.74%
Population Healthy Nuclei (%) [4]: 89.41% and 84.93%
Population Hoechst High Intensity Objects (%) [4]: 0%
Population Membrane Permeable-Phenotype (%) [4]: 1.87% and 2.69%
Population Mitochondria Different-Phenotype (%) [4]: 0.42% and 8.06%
Population Mitotic Cells (%) [4]: 60% and 48.15%
Population Normal (%) [4]: 100%
Population Pyknosed Nuclei (%) [4]: 8.36% and 12.33%
Population Tubulin-Different-Phenotype (%) [4]: 1.87% and 1.08%
Total Cell Count [4]: 538 and 219
Population Apoptotic (%) [5]: 36.59% and 47.06%
Population Fragmented Nuclei (%) [5]: 3.12% and 2.18%
Population Healthy Nuclei (%) [5]: 88.61% and 85.44%
Population Hoechst High Intensity Objects (%) [5]: 0%
Population Membrane Permeable-Phenotype (%) [5]: 0.46% and 2.27%
Population Mitochondria Different-Phenotype (%) [5]: 0.11% and 6.25%
Population Mitotic Cells (%) [5]: 63.41% and 52.94%
Population Normal (%) [5]: 100%
Population Pyknosed Nuclei (%) [5]: 8.27% and 12.38%
Population Tubulin-Different-Phenotype (%) [5]: 0.57% and 0.85%
Total Cell Count [5]: 992 and 412
Population Apoptotic (%) [6]: 41.57% and 48.08%
Population Fragmented Nuclei (%) [6]: 2.25% and 2.98%
Population Healthy Nuclei (%) [6]: 88.65% and 82.93%
Population Hoechst High Intensity Objects (%) [6]: 0% and 0.27%
Population Membrane Permeable-Phenotype (%) [6]: 1.5% and 3.92%
Population Mitochondria Different-Phenotype (%) [6]: 0% and 3.92%
Population Mitotic Cells (%) [6]: 58.43% and 51.92%
Population Normal (%) [6]: 100% and 99.73%
Population Pyknosed Nuclei (%) [6]: 9.1% and 14.09%
Population Tubulin-Different-Phenotype (%) [6]: 1.5% and 2.61%
Total Cell Count [6]: 978 and 370
